Rows were chosen to be rich in hits. Some 1.7% of all compounds tested hit in one or more screens of this group.
CASP6 VEID inh: blocks human caspase-6 cleavage activity; P55212; purified caspase-6, Z-VEID-R110 cleavage fluorescence; inhibition, % at 12.5 µM; actives 0.53% (n = 350,000); AID 686996;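 active = mean inhibition across replicates at least about 35%, with every replicate also reaching that limit, limit read from the data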
LMPTP block: LMPTP (human) inhibition; P24666; recombinant LMPTP-A, OMFP fluorogenic substrate, fluorescence intensity; inhibition, % at 20 µM; actives 0.22% (n = 360,000); AID 651560;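 active = compounds that cut the enzyme signal by at least half of the control window in the single-dose screen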
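Buffer or medium: Bis-Tris pH 6.0, DTT, detergent; Assay system: LMPTP-A enzyme; Quantity: 0.625 nM enzyme; Detection: endpoint fluorescence intensity; Times: 50 min dark incubation at room temperature; Controls: substrate-only low control, DMSO enzyme-plus-substrate high control; Doses: single 20 µM dose; Read-out: percent inhibition versus substrate-only and uninhibited controls; Reagent: 400 µM OMFP.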
SUMO1 PPI mod: SUMO1-SIM interaction modulation; P63165; SUMO1 binding to a labelled peptide, TR-FRET, 1 h; inhibition, % at 20 µM; actives 0.33% (n = 360,000); AID 602429; in the data active = inhibition above about 37%
DNMT1 inh: inhibitors of human DNMT1. P26358. DNMT1 molecular beacon, Hinp1I cleavage, fluorescence. inhibition (reported as % activation of signal), % at 10 µM. actives 0.83% (n = 360,000). AID 588458; in the data active = inhibition above about 50%
Scp1 inh: Scp-1 (human) phosphatase inhibition; Recombinant Scp1, phosphopeptide, malachite green phosphate absorbance; Q9GZU7; inhibition, % at 20 µM; actives 0.88% (n = 340,000);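 active = inhibition above about 50% at 20 µM, limit read from the data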
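Test system: SCP-1 phosphatase catalytic domain, residues 76-261; measured by: colorimetric phosphate reagent with accelerator and stabiliser, absorbance at 630 nm; timing: enzyme reaction 45 min at room temperature, colour 5 min, stabilisation 30 min; also added: Phosphorylated 17-residue peptide substrate; compound dosing: one concentration, 20 µM, with 1.0% DMSO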
STEP inh: blocks human striatal-enriched tyrosine phosphatase | P54829 | recombinant STEP, OMFP fluorogenic substrate, fluorescence | inhibition, % at 20 µM | actives 0.25% (n = 360,000) | AID 588621;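 active = inhibition at 20 µM, scaled per plate between control wells, above about 37%, limit read from the data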
Target sequence (P54829 whole entry, looked up): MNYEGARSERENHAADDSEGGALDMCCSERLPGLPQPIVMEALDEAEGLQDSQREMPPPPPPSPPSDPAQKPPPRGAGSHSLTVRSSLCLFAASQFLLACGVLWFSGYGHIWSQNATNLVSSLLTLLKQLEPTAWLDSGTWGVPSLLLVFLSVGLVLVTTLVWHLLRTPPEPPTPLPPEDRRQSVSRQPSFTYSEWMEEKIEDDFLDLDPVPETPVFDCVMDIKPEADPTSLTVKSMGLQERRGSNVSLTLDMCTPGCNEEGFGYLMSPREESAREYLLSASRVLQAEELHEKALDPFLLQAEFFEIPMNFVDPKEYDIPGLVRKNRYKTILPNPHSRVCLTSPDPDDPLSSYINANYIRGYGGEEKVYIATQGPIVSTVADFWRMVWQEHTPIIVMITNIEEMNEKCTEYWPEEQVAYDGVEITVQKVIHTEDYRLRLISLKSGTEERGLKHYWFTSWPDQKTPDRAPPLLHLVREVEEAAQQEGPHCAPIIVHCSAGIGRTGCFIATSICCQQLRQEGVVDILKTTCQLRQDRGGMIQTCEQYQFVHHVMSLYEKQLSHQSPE
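Assay system: isolated STEP enzyme. Buffer or medium: pH 6.0 Bis-Tris with DTT and Tween 20. Also added: fluorogenic phosphatase substrate OMFP at 25 µM final. Dosing: 20 µM, 1% DMSO. Timing: 20 min reaction, room temperature, in the dark. Measured by: fluorescence intensity, excitation 480 nm, emission 540 nm. Evaluation: normalized % inhibition.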
DNMT1 confirm: DNMT1 inhibition confirmation, single concentration. shares compounds with DNMT1 inh. DNMT1 molecular beacon HinP1I cleavage, fluorescence. inhibition, % at 10 µM. actives 8% (n = 2,300). AID 602385;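 active = average inhibition of at least 30% in the single-concentration confirmation test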
DNMT1 interf: shows spectral interference in the DNMT1 beacon assay. DNMT1 molecular beacon spectral interference counterscreen, fluorescence 485/520. shares compounds with DNMT1 inh. actives 1% (n = 2,300). activation (fluorescence interference), % at 10 µM;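 active = activation of at least 30% at 10 µM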;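 note: DNMT1 catalytic domain with a HinP1I cleavage step and a FAM/dabcyl DNA beacon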
Numbers stand for hits; n = inactive; x = no result shown.

SMILES	CASP6 VEID inh	LMPTP block	SUMO1 PPI mod	DNMT1 inh	Scp1 inh	STEP inh	DNMT1 confirm	DNMT1 interf
CN1CCN(c2cc(N3CCN(C(=O)c4ccco4)CC3)c3c4c(onc24)-c2ccccc2C3=O)CC1	x	n	n	n	n	n	x	x
CC(C)c1ccc(/C=c2\sc3nc(-c4ccncc4)nn3c2=O)cc1	x	n	n	n	n	n	x	x
O=C(NC1CCC(CC2CCC(NC(=O)C(Cl)Cl)CC2)CC1)C(Cl)Cl (stereo not given)	n	n	n	63	n	n	n	n
Cc1ccc(C(=O)Nc2nc(-c3ccc([N+](=O)[O-])cc3)cs2)o1	n	n	n	51	n	n	n	n
COc1ccccc1CNc1nc(NCc2cccs2)nc2ccsc12	n	n	n	n	x	n	x	x
COc1ccc(CC(=O)Nc2ccc(-c3noc(-c4cccc(OC)c4)n3)cc2)cc1	x	n	n	61	n	n	n	n
C=C1[C@@H](C)CN[C@@H]1CCO	n	x	x	x	x	x	x	x
Cc1c(=O)n(OCc2ccccc2F)c2ccccc2[n+]1[O-]	x	n	n	84	n	n	n	n
Cc1nn(C)c(Cl)c1CN1CCN(CC(C)C)C(CCO)C1 (stereo not given)	n	n	n	n	n	n	x	x
COC(=O)[C@H](Cc1ccccc1)N1C/C=C\COc2c(Cl)cc(Cl)cc2S1(=O)=O	n	n	n	82	n	n	n	n
Cn1ccsc1=NC(=O)c1ccccc1OC(F)F	n	n	n	n	n	n	x	x
Cc1ccc(NC(=O)C2CCCN2C(=O)Oc2ccccc2)cc1C (stereo not given)	x	n	n	n	n	n	x	x
O=C(COC(=O)C12CC3CC(CC(C3)C1)C2)Nc1ccc([N+](=O)[O-])cc1Cl	x	n	n	72	n	n	n	n
Cc1cccn2c(=O)c3cc(C(=O)NCCC4=CCCCC4)n(C)c3nc12	n	n	n	59.1	n	n	n	n
O=C(O)CN1C(=O)/C(=C\c2cn(-c3ccccc3)nc2-c2ccccc2)SC1=S	x	n	n	n	n	n	x	x
COc1ccc(CCn2c(C3CCCCC3)nc3c(c(=O)c4ccccc4n3C)c2=O)cc1OC	n	n	41	63	n	n	n	n
CCOC(=O)c1c(NC(=O)c2cc(-c3ccc(Cl)s3)nc3ccccc23)sc(C(N)=O)c1C	x	n	n	56	n	n	n	n
Nc1ncnc2c1CN(Cc1ccccc1)CC2	n	n	n	n	n	n	x	x
CCN(c1ccccc1)S(=O)(=O)c1ccc(C(=O)Nc2ccccn2)cc1	n	n	n	n	n	n	x	x
C/C=C/c1cnc2c(c1)C(=O)N([C@@H](C)CO)C[C@H](C)[C@@H](CN(C)C(=O)Nc1ccc(C(F)(F)F)cc1)O2	n	x	x	x	x	x	x	x
COc1ccc(/C=N/NC(=O)CCCOc2ccc(Cl)cc2Cl)cc1[N+](=O)[O-]	x	n	n	n	n	n	x	x
Cc1ccc2nc(-c3ccc(Cl)cc3)c(Cc3ccsc3)n2c1	n	x	x	x	x	x	x	x
Clc1ccc2c(N/N=C/c3ccc(Br)cc3)ccnc2c1	n	n	n	66.4	n	n	n	n
COCC#Cc1cnc2c(c1)C(=O)N([C@H](C)CO)C[C@@H](C)[C@H](CN(C)C(=O)Cc1cccnc1)O2	n	x	x	x	x	x	x	x
O=C(N/N=C/c1cc(Cl)ccc1O)c1ccc(Br)cc1	x	71.8	n	81.3	98.2	91.1	n	n

Source: PubChem BioAssay
